# Bioassay records: PubChem, several laboratories
# Rows were chosen to be rich in hits. Some 2.3% of all compounds tested hit in one or more screens of this group.
# Glyco luc inh: N-linked glycosylation inhibition | D54 ERlucT glycosylation luciferase reporter, 24 h; percent of 100 nM tunicamycin response | reporter increase, % at 12.5 µM | 0.23% of 360,000 active | AID 588692;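 active = mean luciferase reporter signal, scaled so untreated is 0 and the glycosylation-blocking control 100, at or above a set limit in every replicate; inconclusive = mean reaches the limit but not every replicate does; inactive = mean below the limit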;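 also: luciferase carries N-glycosylation sites so blocking glycosylation raises the light; 0% = median of neutral control wells and 100% = median of 100 nM tunicamycin wells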
# PfHsp90 set2: reduces growth (ATP signal) of yeast expressing P. falciparum Hsp90; S. cerevisiae expressing PfHsp90, BacTiter-Glo ATP, 48 h; yeast lacking PDR1 and PDR3 efflux regulators; inhibition, % at 9.4 µM; 0.32% of 310,000 active;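 active = every replicate shows inhibition above about 80%, whatever the replicate mean, limit read from the data; inconclusive = mean inhibition reaches the set limit but some replicate falls short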;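 also: 0% = DMSO neutral controls and 100% = 20 µM radicicol positive controls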
# Arr AP2 block: blocks beta-arrestin peptide binding to AP2 adaptin; inhibition, % at 10 µM; 0.31% of 340,000 active; FITC-arrestin peptide / GST-AP2 beads, flow cytometry; AP2 beta2 appendage carries R879A mutation;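 active = inhibition above a set limit, near 3 SD of compounds lacking own fluorescence, cut at about 54% in these data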;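 also: plate controls were DMSO wells for no effect and 5 µM unlabelled arrestin peptide for full effect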
#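 System: GST-AP2 R879A glutathione beads. Medium: PBS with 0.05% Tween 20 and 0.1% BSA. Also added: FITC-arrestin peptide, 50 nM. Incubation: 12 min plus 1 h, RT. Measured by: high-throughput flow cytometry of beads, ex 488, em 535 nm. Evaluation: percent drop in bead-associated FITC signal.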
# PAX8 reporter: inhibitors of PAX8 transcriptional activity in RMG-I cells; RMG-I TPO-luciferase reporter, SteadyGlo, 24 h; inhibition, % at 12.6 µM; AID 652154; 1.2% of 360,000 active;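 active = mean replicate inhibition at least 60% with every replicate also reaching 60%; inconclusive = only one of the two criteria is met; inactive = mean below 60% and not all replicates reaching 60%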;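 also: luciferase light reporting Pax8 driven TPO promoter activity; plate controls were median of neutral control wells for no effect and mitoxantrone controls for full effect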
# HIV Env fusion: inhibitors of HIV Env-mediated cell fusion. HeLa-JRFL Env/CEM21 cell fusion, luciferase. inhibition, % at 12.3 µM. 1.1% of 360,000 active;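 active = mean replicate inhibition score of at least 50 and every replicate individually at or above 50; inconclusive = only one of the two criteria met; inactive = mean below 50 and not all replicates reaching 50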;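 also: 0% = plate neutral controls and 100% = maraviroc near 300 nM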
# Rtt109 HAT inh: C. albicans Rtt109 histone acetyltransferase inhibition. AID 540336. purified Rtt109/Vps75, ThioGlo CoA-SH fluorescence, 4 h. Q5AAJ8. 0.16% of 330,000 active. inhibition, % at 34.9 µM;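 active = inhibition of at least 50% in every replicate; inconclusive = best replicate reaches 50% inhibition but some replicates fall short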
# Target sequence (Q5AAJ8 whole entry, looked up): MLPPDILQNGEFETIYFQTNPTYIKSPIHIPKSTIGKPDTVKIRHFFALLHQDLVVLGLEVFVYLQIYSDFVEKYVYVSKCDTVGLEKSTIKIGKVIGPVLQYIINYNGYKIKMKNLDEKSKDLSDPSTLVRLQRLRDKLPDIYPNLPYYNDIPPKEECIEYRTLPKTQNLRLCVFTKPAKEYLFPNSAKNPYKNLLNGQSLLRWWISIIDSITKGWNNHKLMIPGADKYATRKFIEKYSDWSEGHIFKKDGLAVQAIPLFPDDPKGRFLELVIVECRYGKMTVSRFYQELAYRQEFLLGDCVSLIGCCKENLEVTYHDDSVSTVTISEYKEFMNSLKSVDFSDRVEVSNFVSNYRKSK
# * = called active by the depositor; ? = inconclusive; · = no result given; ! = repeats disagree; [ ] = dose if it differs, or a comment.
SMILES,Glyco luc inh,PfHsp90 set2,Arr AP2 block,PAX8 reporter,HIV Env fusion,Rtt109 HAT inh
O=C(Nc1ccc(F)cc1)N1CC(=O)N2[C@H](C1)[C@@H](c1ccc(-c3ccc(F)cc3)cc1)[C@@H]2CO,·,·,·,33,·,·
Cn1c(=O)n(C)c2cc(NS(=O)(=O)c3ccc(C(C)(C)C)cc3)ccc21,25,-6,10,17,30,-8
O=S(=O)(Nc1cccc2cccnc12)c1ccccc1,-16,-30,4,105*,2,-11
COc1cc(C(=O)Nc2ccccc2N2CCN(S(C)(=O)=O)CC2)cc(OC)c1OC,3,9,16,·,·,9
NC(=O)[C@H]1CC2(CC(c3cccc(NC(=O)CC(c4ccccc4)c4ccccc4)c3)=NO2)CN1C(=O)c1ccccc1C(=O)c1ccccc1 (some centres undefined),-1,-13,-3,?,7,0
NC(=O)CC(NC(=O)c1ccc(Br)cc1)c1ccc(N2CCCCCC2)c([N+](=O)[O-])c1 (centres undefined),33*,-31,5,32,-15,13
CN1CCN(c2ccccc2NC(=O)c2ccc(N3CCCC3)c([N+](=O)[O-])c2)CC1,3,-4,3,9,16,1
C[C@@H]1CN([C@@H](C)CO)C(=O)c2cc(NS(=O)(=O)c3ccc(Cl)cc3)ccc2O[C@@H](C)CCCCO[C@H]1CN(C)S(=O)(=O)c1ccc(Cl)cc1,·,·,·,-4,-127[16.7 µM],·
O=c1c2c(nc3c(-c4ccc(Cl)cc4)c[nH]n13)CCCC2,2,-3,-2,45,62*,-2
CCOc1ccccc1N1CCN(Cc2cccc(OC)c2O)CC1,-1,-10,13,·,10,2
COc1ccccc1N1CCN(c2nc(C)nc3c2oc2ccccc23)CC1,?,·,2,·,63*,10
C[C@H](CO)N1C[C@H](C)[C@H](CN(C)C(=O)Nc2cc(F)ccc2F)Oc2cc(/C=C/c3ccccc3)ccc2S1(=O)=O,·,·,·,65*,33[16.7 µM],·
CC(=O)NC(c1ccc2ccccc2c1)c1ccc2cccnc2c1O (centres undefined),-9,108*,30,93*,-15,-9
O=C1CC(c2ccccc2)CC(O)=C1C=Nc1cccc(Cl)c1 (centres undefined),1,105*,6,-1,17,4
Cc1cc(N)c2cc(NC(=O)/C=C/c3ccccc3Cl)ccc2n1,-22,-21,0,·,·,90*
O=c1[nH]c2c(cnn2-c2ccc(Cl)cc2)c(=O)n1-c1cccc(Cl)c1,2,8,-3,14,62*,3
OCCN=c1cc(-c2ccccc2)oc2ccc(Cl)cc12,50*,10,20,·,·,-9
COc1ccc2c3c(n(C)c2c1)[C@@H](CO)N(Cc1ccccc1)CC31CCN(S(C)(=O)=O)CC1,·,·,·,·,7[16.7 µM],·
COc1ccccc1C#Cc1ccc([C@H]2[C@@H](C#N)N(C(=O)C3CCCCC3)[C@H]2CO)cc1,·,·,·,73*,10[16.7 µM],·
O=C(COC(=O)c1ccc(Br)cc1)NC1CCCC1,3,8,-11,-6,-3,9
COc1cc(/C=N/N=C(N)N)ccc1OCc1ccccc1Cl,-6,14,2,-8,1,69*
C[C@@H]1CCCCO[C@H](CN(C)S(=O)(=O)c2cccs2)[C@H](C)CN([C@H](C)CO)C(=O)c2cc(NC(=O)Nc3ccccc3)ccc2O1,·,·,·,7,8[16.7 µM],·
O=C(N/N=C/c1ccc(O)cc1O)c1ccc(CN2C(=O)c3cccc4cccc2c34)cc1,-10,6,7,67*,10,-17
CC(C)C#Cc1cnc2c(c1)C(=O)N([C@H](C)CO)C[C@@H](C)[C@H](CN(C)Cc1cncnc1)O2,·,·,·,4,·,·
C[C@@H]1CCCCO[C@H](CN(C)C(=O)Nc2ccc(C(F)(F)F)cc2)[C@@H](C)CN([C@@H](C)CO)C(=O)c2cc(NS(=O)(=O)c3ccc(F)cc3)ccc2O1,·,·,·,85*,7[16.7 µM],·
SMILES,Glyco luc inh,PfHsp90 set2,Arr AP2 block,PAX8 reporter,HIV Env fusion,Rtt109 HAT inh
CN(C)C(=O)c1cccc(-c2ccc3c(c2)[C@@H]2[C@@H](CCN2C(=O)c2ccccc2)[C@H](CO)N3C)c1,·,·,·,8,·,·
CCc1cccc(NC(=O)C2CCCN2S(=O)(=O)c2ccc3c(c2)CC(C)N3C(C)=O)c1 (centres undefined),1,-35,8,11,61*,-21
CCNC(=O)C1CCCN(C(=O)c2ccc(F)c(Cl)c2)CC1 (centres undefined),2,·,·,76*,34,·
COc1cccc(Cl)c1NC(=O)N1CCc2c([nH]c3ccccc23)C1C(F)(F)F (centres undefined),9,-1,-3,26,83*,2
COc1ccccc1S(=O)(=O)N1CC[C@@H]2[C@@H](CO)Nc3ccc(-c4ccc(F)cc4)cc3[C@@H]21,·,·,·,71*,·,·
O=C(COc1ccc(-c2nnc(N3CCCCC3)c3ccccc23)cc1)N1CCCCC1,-3,-3,8,·,·,10
COc1ccc(CN(C)C[C@@H]2Oc3c(NC(=O)C4CCCCC4)cccc3C(=O)N([C@H](C)CO)C[C@H]2C)cc1,·,·,·,64*,30[16.7 µM],·
C[C@H]1CN([C@@H](C)CO)C(=O)c2cc(/C=C/c3ccccc3)cnc2O[C@@H]1CN(C)C(=O)C1CC1,·,·,·,·,-8[16.7 µM],·
O=C(/C=C/c1c[nH]c2ccccc12)c1cccc2ccccc12,30*,4,0,-12,-5,3
O=C(C[C@H]1CC[C@H]2[C@@H](COC[C@@H](O)CN2S(=O)(=O)c2cccc(Cl)c2)O1)NC1Cc2ccccc2C1,·,·,·,20,20[16.7 µM],·
CCOC(=O)C1=C(c2ccccc2)NC(SCC(=O)Nc2cccc(C)c2)=C(C#N)C1c1ccco1 (centres undefined),-5,·,-2,·,111*,22
O=C(Cn1cc(C(=O)c2cccs2)c2ccccc21)NCC1CCCO1 (centres undefined),2,·,-11,7,-40,1
CC[C@@H](C(=O)[C@@H](C)[C@@H](O)[C@H](C)[C@@H]1O[C@@H]([C@@H](CC)C(=O)O)CC[C@@H]1C)[C@H]1O[C@]2(C=C[C@@H](O)[C@]3(CC[C@@](C)([C@H]4CC[C@](O)(CC)[C@H](C)O4)O3)O2)[C@H](C)C[C@@H]1C,-13,-79,-2,109*,-13,28
CSc1ccc(CN2CCC2(C)C(=O)Nc2cccc(NS(C)(=O)=O)c2)cc1 (centres undefined),4,·,·,13,76*,·
CCCOc1ccc(/C=N/NC(=S)Nc2ccccc2[N+](=O)[O-])c(O)c1,·,·,·,94*,-128,·
C/C=C/c1ccc([C@@H]2[C@H](CO)N(Cc3cccc(F)c3)C23CN(C(=O)CC)C3)cc1,·,·,·,12,·,·
CCN(CC)c1ccc(-c2sc(Nc3ccccc3)n[n+]2-c2ccc(F)cc2)cc1,0,-10,2,-1,8,-8
C[C@H](CO)N1C[C@H](C)[C@H](CN(C)C(=O)Nc2ccccc2)OCCCC[C@H](C)Oc2ccc(NS(=O)(=O)c3ccc(F)cc3)cc2C1=O,·,·,·,16,-77[16.7 µM],·
